Assay results reported in paper PMC9275543 (Chromatographia, 2022).
Where two headings read alike, the source gives them in different places.

Columns and labels:
ACE2 [1] = target: T1, ACE2 (Homo sapiens, UniProt Q9BYF1); conditions: cell chromatography; cited from earlier work
[2] = target: SARS-CoV-2-Main protease (Main pro) (Severe acute respiratory syndrome coronavirus 2, UniProt P0DTD1); experiment: Normalized breakthrough curves on the Main pro affinity capillary column; type: binding
Summary of the method: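 Recombinant biotinylated Main pro was loaded at 10 μM and 30 nL/min onto a neutravidin poly(GMA-co-EDMA) monolith capillary, immobilising about 1.60 pmol (n = 6). Free test compound and its PEG-dispersed oxidised MWCNT nanovector (5 μM) were flushed in 50 mM PBS pH 7.4. Reference columns were neutravidin-only and ACE2. UV was read at 238 nm. Breakthrough was normalised as outlet/inlet absorbance versus tp/t0, with t0 from DMSO.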

[3] = Breakthrough on neutravidin control column; type: binding; conditions: 5 μM; 25 μm i.d.; 30 nL/min; 25 °C; no ACE2 or Main pro
Summary of the method: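 Frontal analysis: free test compound or its PEG-dispersed oxidized multiwall carbon nanotube nanovector, each at 5 μM in 50 mM PBS pH 7.4, flushed successively through a neutravidin poly(GMA-co-EDMA) monolith capillary (40 mm, 25 μm i.d.) with no grafted receptor. Run at 30 nL min−1 and 25 °C with UV detection at 238 nm. Saturation plateau time tp is normalized to DMSO-derived dead time t0.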

ACE2 [4] = target: T1, ACE2; experiment: Competition experiment with SARS-CoV-2 RBD on the ACE2 affinity column; type: binding; conditions: from competition with SARS-CoV-2 RBD
ACE2 [5] = target: T1, ACE2; conditions: surface plasmon resonance; cited from earlier work
[6] = target: angiotensin-converting enzyme 2 (ACE2) (Homo sapiens, UniProt Q9BYF1); experiment: Frontal analysis on the ACE2 affinity capillary column; type: binding; conditions: 5 μM; 25 μm i.d., 40 mm; 30 nL/min; 25 °C
angiotensin-converting enzyme 2 (ACE2), sequence (Q9BYF1 18-805): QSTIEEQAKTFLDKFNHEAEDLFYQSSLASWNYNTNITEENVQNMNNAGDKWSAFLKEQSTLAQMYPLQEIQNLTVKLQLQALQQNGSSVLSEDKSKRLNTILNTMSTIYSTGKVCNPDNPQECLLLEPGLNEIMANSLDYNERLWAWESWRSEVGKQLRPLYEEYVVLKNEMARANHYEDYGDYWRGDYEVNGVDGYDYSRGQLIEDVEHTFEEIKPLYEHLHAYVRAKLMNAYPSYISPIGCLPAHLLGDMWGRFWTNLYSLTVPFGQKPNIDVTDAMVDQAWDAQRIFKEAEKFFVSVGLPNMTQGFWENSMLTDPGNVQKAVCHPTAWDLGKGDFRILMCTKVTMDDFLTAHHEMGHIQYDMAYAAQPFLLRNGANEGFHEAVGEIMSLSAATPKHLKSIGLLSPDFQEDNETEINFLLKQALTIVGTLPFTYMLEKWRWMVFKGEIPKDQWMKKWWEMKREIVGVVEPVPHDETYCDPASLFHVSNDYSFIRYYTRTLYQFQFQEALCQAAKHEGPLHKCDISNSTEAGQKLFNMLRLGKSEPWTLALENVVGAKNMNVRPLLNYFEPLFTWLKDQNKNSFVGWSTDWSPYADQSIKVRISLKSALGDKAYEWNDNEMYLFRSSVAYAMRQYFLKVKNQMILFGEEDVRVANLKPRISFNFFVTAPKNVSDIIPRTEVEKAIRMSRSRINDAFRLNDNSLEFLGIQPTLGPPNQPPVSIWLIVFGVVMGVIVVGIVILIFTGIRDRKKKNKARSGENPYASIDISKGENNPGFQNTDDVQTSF

T1 sequence (Q9BYF1 18-805): as above

SMILES | Kd (ACE2 [1]) [µM] | Kd [2] [µM] | normalized breakthrough time on the Main pro column ([2]; 5 μM, 25 μm i.d., 40 mm, 30 nL/min, 25 °C) | normalized breakthrough time t/t0 on neutravidin control column [3] | binding site on ACE2 (ACE2 [4]) | Kd (ACE2 [5]) [µM] | normalized breakthrough time on the ACE2 column [6]
CCN(CC)CCCC(C)Nc1ccnc2cc(Cl)ccc12 (stereo not shown) [Chloroquine, chloroquine] | 1.3 |  |  |  |  |  | 
C[C@@H]1C[C@H]2[C@@H]3CCC4=CC(=O)C=C[C@]4(C)[C@@]3(F)[C@@H](O)C[C@]2(C)[C@@]1(O)C(=O)CO [Dexamethasone] |  | > 5 | above 1 | ~1 | bound on the orthosteric site of ACE2 with specific interaction | 9 | above 1
